Reference: ChEMBL document CHEMBL1145607, “Design, synthesis and evaluation of 2-phenyl-1H-benzo[d]imidazole-4,7-diones as vascular smooth muscle cell proliferation inhibitors” (Bioorg Med Chem Lett, 2008)
Calls of active or inactive are those of the source. The rule behind the calls is not given here.

Columns and labels:
[1] = Antiproliferative activity against PDGF-induced rat aortic VSMC by colorimetric assay; assay type: functional, tissue-based; conditions: Aorta
Outline: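 Rat aortic SMCs stimulated with PDGF; inhibition of proliferation read by a colorimetric assay; IC50 values determined by comparison to mycophenolic acid as standard agent.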

[2] = Down-regulation of cyclin A protein expression in rat aortic VSMC at 1 ug/ml after 48 hrs by Western blot; assay type: functional, tissue-based; conditions: Aorta
Outline: (§1)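 Total cell lysates from cultured SMCs treated with 1 µg/mL for 48 h; PCNA, cyclin A, cyclin D1, pRb (also cdk 2) probed by Western blot.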

[3] = target: RAC-alpha serine/threonine-protein kinase (Rattus norvegicus) (UniProt P47196); test: Inhibition of Akt phosphorylation in rat aortic VSMC at 1 ug/ml after 1 hr; assay type: tissue-based; conditions: Aorta
Outline: (§2)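 Cultured SMCs exposed to test agent for 1 h; phosphorylated ERK and phosphorylated Akt examined by Western blot.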

VSMC [4] = test: Antiproliferative activity against PDGF-induced rat aortic VSMC assessed as cell density at 1 ug/ml after 48 hrs by phase-contrast microscope; assay type: functional, cell-based
Outline: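 Cultured rat aortic SMCs exposed to 1 µg/mL test agent or DMSO vehicle alone for 48 h; cell density judged by observation and photography under a phase-contrast microscope.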

[5] = Cell cycle arrest in rat aortic VSMC assessed as DNA accumulation at S phase at 1 ug/ml after 48 hrs relative to control; assay type: functional, cell-based
Outline: (§3)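 Cultured SMCs treated with 1 µg/mL for 48 h alongside a vehicle-treated control; DNA content per cell-cycle phase analysed by flow cytometry.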

[6] = Cell cycle arrest in rat aortic VSMC assessed as DNA accumulation at G0/G1 phase at 1 ug/ml after 48 hrs relative to control; assay type: functional, cell-based; outline: as §3
[7] = Cell cycle arrest in rat aortic VSMC assessed as DNA accumulation at G2/M phase at 1 ug/ml after 48 hrs relative to control; assay type: functional, cell-based; outline: as §3
Rattus norvegicus = organism: Rattus norvegicus; test: Inhibition of ERK phosphorylation in rat aortic VSMC at 1 ug/ml after 1 hr; assay type: tissue-based; conditions: Aorta; outline: as §2
VSMC [8] = test: Effect on pRb protein expression in rat aortic VSMC at 1 ug/ml after 48 hrs by Western blot; assay type: functional, tissue-based; conditions: Aorta; outline: as §1
VSMC [9] = test: Effect on cyclin D1 protein expression in rat aortic VSMC at 1 ug/ml after 48 hrs by Western blot; assay type: functional, tissue-based; conditions: Aorta; outline: as §1
[10] = Down-regulation of PCNA protein expression in rat aortic VSMC at 1 ug/ml after 48 hrs by Western blot; assay type: functional, tissue-based; conditions: Aorta; outline: as §1

RAC-alpha serine/threonine-protein kinase (Rattus norvegicus), sequence (P47196 whole entry): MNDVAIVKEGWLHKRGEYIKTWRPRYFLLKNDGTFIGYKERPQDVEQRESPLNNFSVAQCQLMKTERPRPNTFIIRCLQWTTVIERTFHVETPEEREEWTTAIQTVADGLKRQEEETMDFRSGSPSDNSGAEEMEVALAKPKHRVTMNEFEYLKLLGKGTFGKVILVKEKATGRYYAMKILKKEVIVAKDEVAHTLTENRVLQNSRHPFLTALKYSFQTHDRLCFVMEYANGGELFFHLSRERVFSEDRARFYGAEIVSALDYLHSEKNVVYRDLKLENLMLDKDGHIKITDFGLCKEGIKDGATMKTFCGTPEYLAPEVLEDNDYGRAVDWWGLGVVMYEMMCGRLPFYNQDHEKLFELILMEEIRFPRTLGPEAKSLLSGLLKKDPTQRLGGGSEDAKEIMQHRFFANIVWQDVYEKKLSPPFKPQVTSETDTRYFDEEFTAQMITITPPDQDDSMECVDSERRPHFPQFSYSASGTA

SMILES | IC50 [1] | further results
O=C1C(Cl)=C(Nc2ccc(F)cc2)C(=O)c2[nH]c(-c3ccncc3)nc21 | 50 µM | –
Cc1ccc(SC2=C(Cl)C(=O)c3nc(-c4ccccn4)[nH]c3C2=O)cc1 | 2.5 µM | –
Cc1ccc(NC2=C(Cl)C(=O)c3nc(-c4ccccn4)[nH]c3C2=O)cc1 | 50 µM | –
O=C1C(Cl)=C(Nc2ccc(OC(F)(F)F)cc2)C(=O)c2[nH]c(-c3ccccn3)nc21 | 20 µM | –
O=C1C(Cl)=C(Sc2ccc(O)cc2)C(=O)c2[nH]c(-c3ccccc3)nc21 | 2 µM | –
O=C1C(Cl)=C(Sc2ccc(Cl)cc2)C(=O)c2[nH]c(-c3ccccn3)nc21 | 4 µM | –
O=C1C(Cl)=C(Nc2ccc(OC(F)(F)F)cc2)C(=O)c2[nH]c(-c3ccccc3)nc21 | 1.5 µM | –
O=C1C(Cl)=C(Sc2ccc(Br)cc2)C(=O)c2[nH]c(-c3ccccc3)nc21 | 1.5 µM | –
O=C1C(Cl)=C(Sc2ccccc2)C(=O)c2[nH]c(-c3ccccc3)nc21 | 1.5 µM | –
Cc1ccc(NC2=C(Cl)C(=O)c3nc(-c4ccccc4)[nH]c3C2=O)cc1 | 3 µM | –
O=C1C(Cl)=C(Nc2ccc(F)cc2)C(=O)c2[nH]c(-c3cccnc3)nc21 | 21 µM | –
O=C1C(Cl)=C(Nc2ccc(C(F)(F)F)cc2)C(=O)c2[nH]c(-c3ccccc3)nc21 | 9.4 µM | –
CCc1ccc(NC2=C(Cl)C(=O)c3nc(-c4ccccc4)[nH]c3C2=O)cc1 | 10.7 µM | –
COc1ccc(SC2=C(Cl)C(=O)c3nc(-c4ccccn4)[nH]c3C2=O)cc1 | 4.2 µM | –
Cc1ccc(NC2=C(Cl)C(=O)c3nc(-c4ccccc4)[nH]c3C2=O)cc1C | 3 µM | –
COc1ccc(NC2=C(Cl)C(=O)c3nc(-c4ccccc4)[nH]c3C2=O)cc1 | 2 µM | –
O=C1C(Cl)=C(Sc2ccc(Br)cc2)C(=O)c2[nH]c(-c3ccccn3)nc21 | 12 µM | –
CCc1ccc(SC2=C(Cl)C(=O)c3nc(-c4ccccn4)[nH]c3C2=O)cc1 | 7 µM | –

SMILES | IC50 [1] | further results
O=C1C(Cl)=C(Nc2ccc(Cl)cc2)C(=O)c2[nH]c(-c3cccnc3)nc21 | 20 µM | –
COc1ccc(SC2=C(Cl)C(=O)c3nc(-c4ccccc4)[nH]c3C2=O)cc1 | 1 µM | Activity [2]: Active; Activity [3]: Active; Activity (VSMC [4]): Active; Activity [5]: 22.4%; Activity [6]: 59.6%; Activity [7]: 8%; Activity (Rattus norvegicus): Active; Activity (VSMC [8]): Active; Activity (VSMC [9]): Active; Activity [10]: Active
O=C1C(Cl)=C(Nc2ccc(Cl)cc2)C(=O)c2[nH]c(-c3ccccc3)nc21 | 5.3 µM | –
O=C1C(Cl)=C(Nc2ccc(Br)cc2)C(=O)c2[nH]c(-c3ccncc3)nc21 | 100 µM | –
COc1ccc(NC2=C(Cl)C(=O)c3nc(-c4ccncc4)[nH]c3C2=O)cc1 | 50 µM | –
Cc1ccc(SC2=C(Cl)C(=O)c3nc(-c4ccccc4)[nH]c3C2=O)cc1 | 1 µM | –
O=C1C(Cl)=C(Nc2ccc(Br)cc2)C(=O)c2[nH]c(-c3ccccn3)nc21 | 6.5 µM | –
O=C1C(Cl)=C(Nc2ccc(Br)cc2)C(=O)c2[nH]c(-c3cccnc3)nc21 | 50 µM | –
O=C1C(Cl)=C(Nc2ccc(C(F)(F)F)cc2)C(=O)c2[nH]c(-c3ccccn3)nc21 | 1 µM | –
CCOc1ccc(NC2=C(Cl)C(=O)c3nc(-c4ccccc4)[nH]c3C2=O)cc1 | 50 µM | –
Cc1cccc(SC2=C(Cl)C(=O)c3nc(-c4ccccc4)[nH]c3C2=O)c1 | 2 µM | –
O=C1C(Cl)=C(Nc2ccccc2)C(=O)c2[nH]c(-c3ccccc3)nc21 | 4 µM | –
O=C1C(Cl)=C(Nc2ccc(Cl)cc2)C(=O)c2[nH]c(-c3ccccn3)nc21 | 12.1 µM | –
O=C1C(Cl)=C(Nc2ccc(F)cc2)C(=O)c2[nH]c(-c3ccccn3)nc21 | 9.4 µM | –
COc1c(C)c2c(c(O)c1C/C=C(\C)CCC(=O)O)C(=O)OC2 [MYCOPHENOLIC ACID] | 1 µM | –
COc1ccc(NC2=C(Cl)C(=O)c3nc(-c4cccnc4)[nH]c3C2=O)cc1 | 42 µM | –
O=C1C(Cl)=C(Nc2ccc(Cl)cc2)C(=O)c2[nH]c(-c3ccncc3)nc21 | 25 µM | –
COc1ccc(NC2=C(Cl)C(=O)c3nc(-c4ccccn4)[nH]c3C2=O)cc1 | 20 µM | –
